In ChEMBL document CHEMBL1130401, “Retinoic acid conjugates as potential antitumor agents: synthesis and biological activity of conjugates with Ara-A, Ara-C, 3(2H)-furanone, and aniline mustard moieties” (J Med Chem, 1997):
In brackets after ≈: the same amount, converted by molar mass.

Experiments:
HL-60 [1] = assay: The cytotoxic activity in HL-60 cells; type: functional, cell-based; conditions: Homo sapiens
In short: (§1)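 HL-60 cells from ATCC. Each well received 7.5 × 10⁴ cells plus test compound. Cells grew for 72 h at 37 °C in humidified, CO₂-controlled air, with growth linear over this period. Cells were then counted in a Coulter counter. IC50 is the concentration that cut cell number by 50%.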

HL-60 [2] = assay: (§2) Differentiating activity of compound in HL60 cells at conc 4 ug/mL; type: functional, Homo sapiens
In short: (§3)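 10⁶ HL-60 cells were exposed to compound for 6 days, then resuspended in RPMI-1640 with 20% FBS and 2 mM L-glutamine. An equal volume of fresh NBT solution (2 mg/mL, with PMA 200 ng/mL in PBS pH 7.2) was added and incubated 40 min at 37 °C with shaking. Cells were chilled, pelleted and resuspended. Formazan-positive cells were counted by hemocytometer (≥200 cells scored). Untreated cultures served as controls.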

HL-60 [3] = assay: (§4) Differentiating activity of compound in HL60 cells at conc 1 ug/mL; type: functional, Homo sapiens; in short: as §3
HL-60 [4] = assay: Differentiating activity of compound in HL60 cells at conc 0.32 ug/mL; type: functional, Homo sapiens; in short: as §3
HL-60 [5] = assay: Differentiating activity of compound in HL60 cells at conc 0.08 ug/mL; type: functional, Homo sapiens; in short: as §3
HL-60 [6] = assay: Cytotoxic activity in HL-60 cells; type: functional, cell-based; conditions: Homo sapiens; in short: as §1
HL-60 [7] = assay: Differentiating activity of compound in HL60 cells at conc 0.2 ug/mL; type: functional, Homo sapiens; in short: as §3
HL-60 [8] = assay: Differentiating activity of compound in HL60 cells at conc 0.05 ug/mL; type: functional, Homo sapiens; in short: as §3
HL-60 [9] = assay: Differentiating activity of compound in HL60 cells at conc 0.5 ug/mL; type: functional, Homo sapiens; in short: as §3
HL-60 [10] = assay: Differentiating activity of compound in HL60 cells at conc 2 ug/mL; type: functional, Homo sapiens; in short: as §3
HL-60 [11] = assay: as §4; type: functional, Homo sapiens; remark: listed apart in the source
In short: (§5)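 HL-60 (ATCC) cells exposed to compound for 6 days; 10⁶ cells resuspended in 1 mL RPMI-1640 with 20% FBS and 2 mM L-glutamine, mixed with 1 mL fresh NBT (2 mg/mL) containing PMA 200 ng/mL in PBS pH 7.2, 40 min at 37 °C shaking, ice-stopped, pelleted. Formazan-positive cells counted by hemocytometer light microscopy, ≥200 cells scored; value = % NBT-positive cells.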

HL-60 [12] = assay: as §2; type: functional, Homo sapiens; in short: as §5; remark: listed apart in the source
HL-60 [13] = assay: Differentiating activity of compound in HL60 cells at conc 0.016 ug/mL; type: functional, Homo sapiens; in short: as §3
HL-60 [14] = assay: Differentiating activity of compound in HL60 cells at conc 0.4 ug/mL; type: functional, Homo sapiens; in short: as §3
HL-60 [15] = assay: Differentiating activity of compound in HL60 cells at conc 1.4 ug/mL; type: functional, Homo sapiens
HL-60 [16] = assay: Differentiating activity of compound in HL60 cells at conc 2.8 ug/mL; type: functional, Homo sapiens
HL-60 [17] = assay: Differentiating activity of compound in HL60 cells at conc 5.6 ug/mL; type: functional, Homo sapiens
HL-60 [18] = assay: Differentiating activity of compound in HL60 cells at conc 0.03 ug/mL; type: functional, Homo sapiens
HL-60 [19] = assay: Differentiating activity of compound in HL60 cells at conc 0.0003 ug/mL; type: functional, Homo sapiens
HL-60 [20] = assay: Differentiating activity of compound in HL60 cells at conc 0.003 ug/mL; type: functional, Homo sapiens
HL-60 [21] = assay: Differentiating activity of compound in HL60 cells at conc 10 ug/mL; type: functional, Homo sapiens; in short: as §3
HL-60 [22] = assay: Differentiating activity of compound in HL60 cells at conc 50 ug/mL; type: functional, Homo sapiens; in short: as §3

`CC1=C(/C=C/C(C)=C/C=C/C(C)=C/C(=O)NCCCNC(=O)/C=C(C)/C=C/C=C(C)/C=C/C2=C(C)CCCC2(C)C)C(C)(C)CCC1` gave an IC50 (HL-60 [1]) of 3.71 µg/mL (≈ 5.81 µM), an NBT positive cells (HL-60 [2]) of 65% and an NBT positive cells (HL-60 [3]) of 33%.
`CC1=C(/C=C/C(C)=C/C=C/C(C)=C/C(=O)Nc2ccn([C@@H]3O[C@H](CO)C(O)[C@@H]3O)c(=O)n2)C(C)(C)CCC1` (some centres not stated) gave an IC50 (HL-60 [1]) of under 0.32 µg/mL, an NBT positive cells (HL-60 [4]) of 37% and an NBT positive cells (HL-60 [5]) of 29%.
`CC1=C(/C=C/C(C)=C/C=C/C(C)=C/C(=O)OC/C=C(\C)C2=CC(=O)C(C)(C)O2)C(C)(C)CCC1` was tested, and the IC50 (HL-60 [1]) was under 0.32 µg/mL, the NBT positive cells (HL-60 [4]) was 34% and the NBT positive cells (HL-60 [5]) was 33%.
Compound `CC1=C(/C=C/C(C)=C/C=C/C(C)=C/C(=O)Nc2ccn([C@@H]3O[C@@H]4CO[Si](C(C)C)(C(C)C)O[Si](C(C)C)(C(C)C)OC4[C@@H]3O)c(=O)n2)C(C)(C)CCC1` (some centres not stated) has an IC50 (HL-60 [6]) of under 0.32 µg/mL, an NBT positive cells (HL-60 [7]) of 54% and an NBT positive cells (HL-60 [8]) of 44%.
`CC1=C(/C=C/C(C)=C/C=C/C(C)=C/C(=O)O[C@H]2C(O)[C@@H](CO)O[C@H]2n2cnc3c(N)ncnc32)C(C)(C)CCC1` (some centres not stated) was tested, and the IC50 (HL-60 [1]) was 1.96 µg/mL (≈ 3.57 µM), the NBT positive cells (HL-60 [9]) was 34% and the NBT positive cells (HL-60 [10]) was 36%.
Compound `CC1=C(/C=C/C(C)=C/C=C/C(C)=C/C(=O)Nc2ncnc3c2ncn3[C@@H]2O[C@H](CO)C(O)[C@@H]2O)C(C)(C)CCC1` (some centres not stated) has an IC50 (HL-60 [1]) of under 0.32 µg/mL, an NBT positive cells (HL-60 [7]) of 46% and an NBT positive cells (HL-60 [8]) of 41%.
With `CC1=C(/C=C/C(C)=C/C=C/C(C)=C/C(=O)Nc2ncnc3c2ncn3[C@@H]2O[C@@H]3CO[Si](C(C)C)(C(C)C)O[Si](C(C)C)(C(C)C)OC3[C@@H]2O)C(C)(C)CCC1` (some centres not stated) the IC50 (HL-60 [1]) was 2.08 µg/mL (≈ 2.63 µM), the NBT positive cells (HL-60 [9]) was 31% and the NBT positive cells (HL-60 [10]) was 31%.
`CC1=C(/C=C/C(C)=C/C=C/C(C)=C/C(=O)Nc2ccc(N(CCCl)CCCl)cc2)C(C)(C)CCC1` gave an NBT positive cells (HL-60 [11]) of 24%, an IC50 (HL-60 [1]) of 3.7 µg/mL (≈ 7.18 µM) and an NBT positive cells (HL-60 [12]) of 43%.
Work on `Nc1ccn([C@@H]2O[C@H](CO)[C@@H](O)[C@@H]2O)c(=O)n1` [CYTARABINE] yielded an IC50 (HL-60 [1]) of 0.029 µg/mL (≈ 0.119 µM), an NBT positive cells (HL-60 [13]) of 8% and an NBT positive cells (HL-60 [14]) of 20%. It also gave an NBT positive cells (HL-60 [5]) of 5%.
`C[S+](C)[O-]` [DIMETHYL SULFOXIDE] was tested, and the NBT positive cells (HL-60 [15]) was 12%, the NBT positive cells (HL-60 [16]) was 28% and the NBT positive cells (HL-60 [17]) was 53%.
`CC1=C(/C=C/C(C)=C/C=C/C(C)=C/C(=O)O)C(C)(C)CCC1` [TRETINOIN] gave an NBT positive cells (HL-60 [18]) of 89%, an NBT positive cells (HL-60 [19]) of 34% and an NBT positive cells (HL-60 [20]) of 67%.
Compound `Nc1ncnc2c1ncn2[C@@H]1O[C@H](CO)[C@@H](O)[C@@H]1O` [VIDARABINE] has an NBT positive cells (HL-60 [21]) of 9%, an IC50 (HL-60 [1]) of 20.9 µg/mL (≈ 78.2 µM) and an NBT positive cells (HL-60 [22]) of 12%.
